One series relates to Human rhinovirus sp. Briefly: Effective concentration in HRV-14 infected H1- HeLa cells by protection assay. Type of series: functional, organism-based. In short, it runs like this: (§1)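 Cell protection assay in H1-HeLa cells infected with the named HRV serotype, using virus stocks propagated in H1-HeLa cells. Values reported are the 50% effective concentration (EC50), the 50% toxic concentration (TC50) and the therapeutic index (TI).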

Series [1] can be described thus: Therapeutic Index against HRV-14 virus infection. The class given is organism-based. Particulars: rhinovirus b14, H1-HeLa cells; read-out: TI. Summed up:
as §1

Series [2] can be described thus: Toxic concentration on HRV-14 infected H1- HeLa cells by protection assay. Particulars: human, H1-HeLa cells infected with HRV-14; read-out: TC50 (the source's name). The class given is toxicity, cell-based. In short, it runs like this: as §1
Series [3] deals with T1, Human rhinovirus A protease (Human rhinovirus sp., UniProt Q4U254).
T1 sequence (Q4U254 whole entry): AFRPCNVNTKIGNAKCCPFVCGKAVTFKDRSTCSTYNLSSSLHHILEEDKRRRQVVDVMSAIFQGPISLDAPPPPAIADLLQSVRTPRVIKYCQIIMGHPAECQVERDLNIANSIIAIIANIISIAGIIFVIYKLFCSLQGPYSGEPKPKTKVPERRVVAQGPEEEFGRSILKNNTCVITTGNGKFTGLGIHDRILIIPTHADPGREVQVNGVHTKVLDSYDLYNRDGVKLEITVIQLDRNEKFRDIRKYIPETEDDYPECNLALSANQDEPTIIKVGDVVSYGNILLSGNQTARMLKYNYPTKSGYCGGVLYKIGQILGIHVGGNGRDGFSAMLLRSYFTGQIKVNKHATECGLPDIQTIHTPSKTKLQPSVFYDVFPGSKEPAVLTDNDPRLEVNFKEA
Briefly: Binding affinity against HRV-14 3C protease. Summed up:
(§2)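 Recombinant 3C protease of the named HRV serotype, expressed and purified. Ki was determined by a continuous fluorescence resonance energy transfer cleavage assay, with 5 mM dithiothreitol included in the assay. Reported standard deviation ±10%.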

The target in series [4] is T1, Human rhinovirus A protease. In words: Binding affinity was measured against HRV-89 3C protease. In short, it runs like this:
as §2

A short description of series [5]: Toxic concentration was measured on HRV-89 infected H1- HeLa cells by protection assay. Type of series: ADME, cell-based. Particulars: human, H1-HeLa cells infected with HRV-89; read-out: TC50 (the source's name). In short, it runs like this:
as §1

For series [6], the system named is HeLa. In words: Effective concentration was measured on HRV-2 infected H1- HeLa cells by protection assay. Type of series: functional, cell-based. Particulars: Homo sapiens. Summed up:
as §1

Series [7] can be described thus: Toxic concentration was measured on HRV-16 infected H1- HeLa cells by protection assay. Particulars: human, H1-HeLa cells infected with HRV-16; read-out: TC50 (the source's name). Type of series: ADME, cell-based. Summed up: as §1
The subject of series [8] is HeLa. Briefly: Effective concentration was measured on HRV-16 infected H1- HeLa cells by protection assay. Type of series: functional, cell-based. Particulars: Homo sapiens. In short, it runs like this: as §1
In series [9] the target is T1, Human rhinovirus A protease. Briefly: Binding affinity was measured against HRV-2 3C protease. Summed up: as §2
Series [10] has as its system HeLa. In words: Effective concentration was measured on HRV-89 infected H1- HeLa cells by protection assay. The class given is functional, cell-based. Particulars: Homo sapiens. Summed up: as §1
Series [11] concerns the target T1, Human rhinovirus A protease. Briefly: Binding affinity was measured against HRV-16 3C protease. In short, it runs like this: as §2
Series [12] is described as follows: Toxic concentration was measured on HRV-2 infected H1- HeLa cells by protection assay. Type of series: ADME, cell-based. Particulars: human, H1-HeLa cells infected with HRV-2; read-out: TC50 (the source's name). Summed up:
as §1

18 compounds from ChEMBL document CHEMBL1131035, “Tripeptide aldehyde inhibitors of human rhinovirus 3C protease: design, synthesis, biological evaluation, and cocrystal structure solution of P1 glutamine isosteric replacements” (J Med Chem, 1998) can be followed below.

Structures can show the parent of a compound that is named as a salt. Starred links: 1 amine or outer side, 2 acyl side, 3 side chain; linkers in the order of their positions; H or OH if unused. Non-standard residues stand in square brackets, D forms with d. Residues, ends and D or L forms follow the SMILES beside them. Groups on a side chain read outwards from the residue. *: point of attachment. Met(O) = CS(=O)CC[C@H](N)C(=O)O; Isobutyryl = CC(C)C(=O)*; Cbz = O=C(OCc1ccccc1)*; Dap = NC[C@H](N)C(=O)O; Boc = CC(C)(C)OC(=O)*; CO = O=C([*:1])[*:2]; Propionyl = CCC(=O)*; Tfa = O=C(C(F)(F)F)*; Bz = O=C(c1ccccc1)*; Ms = CS(=O)(=O)*; Moc = COC(=O)*; For = O=C*

Compound `CC(C)C[C@H](NC(=O)OCc1ccccc1)C(=O)N[C@@H](Cc1ccccc1)C(=O)N[C@H](C=O)CC[S+](C)[O-]` (stereo partly drawn) (Cbz-Leu-Phe-[Met(O)]-aldehyde) registered an EC50 in the series with Human rhinovirus sp. of 4500 nM. Further, the selectivity ratio in series [1] was more than 22. The CC50 in [2] is more than 100000 nM. Moreover, in series [3], affinity was put at a Ki of 5 nM.

`CCC(=O)NC[C@@H](C=O)NC(=O)[C@H](Cc1ccccc1)NC(=O)[C@H](CC(C)C)NC(=O)OCc1ccccc1` (Cbz-Leu-Phe-[Dap](Propionyl)-aldehyde): in the series on Human rhinovirus sp., the EC50 amounted to 1300 nM. Also, the selectivity ratio in series [1] is more than 77. In addition, in series [2], the CC50 is more than 100000 nM. In [3], this compound returned a Ki of 7 nM.

`CC(C)C[C@H](NC(=O)OCc1ccccc1)C(=O)N[C@@H](Cc1ccccc1)C(=O)N[C@H](C=O)CCC(=O)N(C)C` (Cbz-Leu-Phe-Glu(NMe2)-aldehyde) returned an EC50 in the series with Human rhinovirus sp. of 1300 nM. In addition, the selectivity ratio in series [1] is 48. The CC50 in series [2] is 63000 nM. This compound returned a Ki in [3] of 5 nM.

In the series with Human rhinovirus sp., `CC(=O)N(C)C[C@@H](C=O)NC(=O)[C@H](Cc1ccccc1)NC(=O)[C@H](CC(C)C)NC(=O)OCc1ccccc1` registered an EC50 of 5200 nM. The selectivity ratio in [1] was determined as 19. Besides, in series [2], the CC50 was 100000 nM. Moreover, the Ki in [3] was 469 nM.

For `CC(=O)NC[C@@H](C=O)NC(=O)[C@H](Cc1ccccc1)NC(=O)[C@H](CC(C)C)NC(=O)OCc1ccccc1` (Cbz-Leu-Phe-[Dap](Ac)-aldehyde), the Ki in series [4] amounted to 36 nM; in series [9], 160 nM; in series [11] it was 69 nM; in [3] it was 6 nM. For the same compound, the CC50 is more than 100000 nM in [5], more than 100000 nM in series [7], 316000 nM in series [2] and more than 100000 nM in series [12]. Also, the concentration giving a half-maximal response (EC50) in the series with HeLa [6] was 3100 nM; in the series on Human rhinovirus sp. it was 2400 nM; in the series on HeLa [8] it was 2100 nM; in the series on HeLa [10], 2200 nM. In addition, in series [1], the selectivity ratio worked out at 132.

In the series on Human rhinovirus sp., `CC(C)C[C@H](NC(=O)OCc1ccccc1)C(=O)N[C@@H](Cc1ccccc1)C(=O)N[C@H](C=O)CCC(=O)NC(c1ccccc1)(c1ccccc1)c1ccccc1` displayed an EC50 of more than 15800 nM. In addition, in [2], the CC50 came to 15800 nM. In series [3], the Ki worked out at 40 nM.

In the series with Human rhinovirus sp., `CC(C)C[C@H](NC(=O)OCc1ccccc1)C(=O)N[C@@H](Cc1ccccc1)C(=O)N[C@H](C=O)CNC=O` (Cbz-Leu-Phe-[Dap](For)-aldehyde) showed an EC50 of 1600 nM. The selectivity ratio in series [1] stood at 129. For the same compound, the CC50 in series [2] was 206000 nM. The inhibitory constant (Ki) in series [3] came out at 73 nM.

In the series on Human rhinovirus sp., `CC(C)C[C@H](NC(=O)OCc1ccccc1)C(=O)N[C@@H](Cc1ccccc1)C(=O)N[C@H](C=O)CNS(C)(=O)=O` (Cbz-Leu-Phe-[Dap](Ms)-aldehyde) came in with an EC50 of 20000 nM. For the same compound, the selectivity ratio in [1] amounted to 3. Moreover, the CC50 in series [2] was 63000 nM. This compound registered a Ki in [3] of 640 nM.

`CC(C)C[C@H](NC(=O)OCc1ccccc1)C(=O)N[C@@H](Cc1ccccc1)C(=O)N[C@H](C=O)CCC#N` returned an EC50 in the series on Human rhinovirus sp. of 8000 nM. The selectivity ratio in [1] was determined as 4. Besides, the CC50 in series [2] came to 31000 nM. Besides, in [3], the affinity, expressed as Ki, was 190 nM.

On to `CC(C)C[C@H](NC(=O)OCc1ccccc1)C(=O)N[C@@H](Cc1ccccc1)C(=O)N[C@H](C=O)CCC(N)=O` (Cbz-Leu-Phe-Gln-aldehyde), for which, in the series on Human rhinovirus sp., the EC50 was found to be 66000 nM. Further, the selectivity ratio in [1] was determined as 6. Moreover, in series [2], the CC50 turned out to be 398000 nM. The same compound came in with a Ki in [3] of 3600 nM.

`CC(C)C[C@H](NC(=O)OCc1ccccc1)C(=O)N[C@@H](Cc1ccccc1)C(=O)N[C@H](C=O)CNC(=O)N(C)C` (Cbz-Leu-Phe-[Dap]([CO-NMe2])-aldehyde) registered an EC50 with Human rhinovirus sp. of 2100 nM. Also, the selectivity ratio in [1] was found to be 47. Moreover, the CC50 in series [2] was 99000 nM. The Ki in [3] was determined as 10 nM.

Compound `CC(C)C[C@H](NC(=O)OCc1ccccc1)C(=O)N[C@@H](Cc1ccccc1)C(=O)N[C@H](C=O)CNC(=O)OC(C)(C)C` (Cbz-Leu-Phe-[Dap](Boc)-aldehyde) displayed an EC50 in the series with Human rhinovirus sp. of 2000 nM. Further, the selectivity ratio in series [1] amounted to 28. Also, the CC50 in series [2] was 56200 nM. The same compound yielded a Ki in series [3] of 66 nM.

With `CC(C)C[C@H](NC(=O)OCc1ccccc1)C(=O)N[C@@H](Cc1ccccc1)C(=O)N[C@H](C=O)CNC(=O)c1ccno1`, the EC50 in the series with Human rhinovirus sp. is 1500 nM. In addition, the selectivity ratio in series [1] was found to be 40. In addition, in series [2], the CC50 came to 59500 nM. This compound had a Ki in [3] of 5 nM.

In the series on Human rhinovirus sp., `COC(=O)NC[C@@H](C=O)NC(=O)[C@H](Cc1ccccc1)NC(=O)[C@H](CC(C)C)NC(=O)OCc1ccccc1` (Cbz-Leu-Phe-[Dap](Moc)-aldehyde) gave an EC50 of 5000 nM. Besides, in series [1], the selectivity ratio was 11. Moreover, the CC50 in series [2] was found to be 56200 nM. In [3], the Ki worked out at 132 nM.

In the series on Human rhinovirus sp., `CC(C)C[C@H](NC(=O)OCc1ccccc1)C(=O)N[C@@H](Cc1ccccc1)C(=O)N[C@H](C=O)CNC(=O)c1ccccc1` (Cbz-Leu-Phe-[Dap](Bz)-aldehyde) showed an EC50 of 1000 nM. Further, the selectivity ratio in series [1] amounted to 51. The CC50 in series [2] is 51200 nM. For the same compound, the affinity in series [3], expressed as Ki, was 12 nM.

For the compound `CC(C)C[C@H](NC(=O)OCc1ccccc1)C(=O)N[C@@H](Cc1ccccc1)C(=O)N[C@H](C=O)CNC(=O)C(F)(F)F` (Cbz-Leu-Phe-[Dap](Tfa)-aldehyde), in the series with Human rhinovirus sp., the half-maximal effective concentration (EC50) worked out at 1800 nM. The selectivity ratio in series [1] worked out at 14. For the same compound, the CC50 in series [2] came out at 25000 nM. This compound returned an inhibition constant (Ki) in series [3] of 146 nM.

Compound `CC(C)C[C@H](NC(=O)OCc1ccccc1)C(=O)N[C@@H](Cc1ccccc1)C(=O)N[C@H](C=O)CNC(=O)C(C)C` (Cbz-Leu-Phe-[Dap](Isobutyryl)-aldehyde) came in with an EC50 in the series on Human rhinovirus sp. of 4000 nM. In addition, the selectivity ratio in [1] came out at 5. Further, the CC50 in [2] stood at 18000 nM. Also, in [3], the Ki was 18 nM.

Turning to `CC(C)C[C@H](NC(=O)OCc1ccccc1)C(=O)N[C@@H](Cc1ccccc1)C(=O)N[C@H](C=O)CN1CCCC1=O`, a half-maximal effect in the series on Human rhinovirus sp. (EC50) was put at 4000 nM. In series [1], the selectivity ratio is more than 25. Also, the CC50 in series [2] is more than 100000 nM. This compound came in with an inhibitory constant (Ki) in [3] of 52 nM.
